Test results as given in ChEMBL document CHEMBL4152256, “Structure-activity relationship of new antimalarial 1-aryl-3-susbtituted propanol derivatives: Synthesis, preliminary toxicity profiling, parasite life cycle stage studies, target exploration, and targeted delivery” (Eur J Med Chem, 2018).
Active and inactive are the calls of the source. The calls are words filed in the database; no cut-off is given here.

Key:
[1] = Cytotoxicity against human HepG2A16 cells by MTT assay; type: cell-based
Outline: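 MTT viability assay on HepG2-A16 cells, giving CC50 values.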

Plasmodium berghei [2] = experiment: Antiplasmodial activity against Plasmodium berghei ANKA infected in mouse assessed as mouse survival time at 3 mg/kg/day, po for 4 consecutive days starting from 2 hrs post infection by MSF assay; type: functional
Outline: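 Swiss male mice (20 ± 2 g) infected i.p. with 10^7 P. berghei ANKA parasitized cells in 0.1 mL 0.9% saline (day 0). Oral dosing began 2 h post-infection and continued daily on days 0–3, five mice per batch. Test drugs were given at 50 mg/kg/day in water:DMSO and chloroquine diphosphate at 3 mg/kg/day; a vehicle control was included. Survival was checked daily, and parasitemia was read on day 4 by modified MSF assay.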

[3] = Drug encapsulation in liposomes assessed as encapsulation efficiency in citrate/phosphate buffered measured after ultracentrifugation using compound addition to preformed liposomes by UV/Vis spectroscopy relative to untreated control; type: physicochemical; settings: artificial membrane
Outline: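 Compound loaded into DSPC:cholesterol:DSPE-PEG2000-Mal:DOPE-Rho (84.5:10:5:0.5) liposomes using a citrate (pH 4.0)/PBS pH gradient. Drug measured by UV/vis after SDS disruption at each step: citrate liposomes, after buffer exchange to PBS (chloroquine added to preformed liposomes here), and after ultracentrifugation. Encapsulation efficiency = % of drug that is encapsulated out of total drug in the sample.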

Plasmodium berghei [4] = experiment: Antiplasmodial activity against Plasmodium berghei ANKA infected in mouse assessed as inhibition of parasitemia at 3 mg/kg/day, po for 4 consecutive days starting from 2 hrs post infection by MSF assay relative to control; type: functional
Outline: (§1)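 Swiss male mice (20 ± 2 g) infected ip with 10^7 P. berghei ANKA parasitized cells (day 0). Five per group dosed orally 2 h after infection and daily on days 0–3. Test compounds at 50 mg/kg/day in water:DMSO; chloroquine diphosphate at 3 mg/kg/day; vehicle controls. Parasitemia measured on day 4 by MSF assay; survival checked daily.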

Plasmodium falciparum [5] = experiment: Antiplasmodial activity against multidrug-resistant Plasmodium falciparum C235 after 72 hrs by MSF assay; type: functional, organism-based; settings: C235, 72 h
Outline: (§2)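 D6 and C235 strains from the Walter Reed Army Institute of Research were tested by the Malaria SYBR Green-I fluorescence assay.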

[6] = Selectivity index, ratio of CC50 for human HepG2A16 cells by MTT assay to IC50 for multidrug-resistant Plasmodium falciparum FCR-3; type: toxicity
Outline: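 HepG2-A16 human hepatoma cells were tested by MTT viability assay to give CC50. Blood-stage activity was measured against the multidrug-resistant P. falciparum FCR-3 strain by [3H]-hypoxanthine incorporation to give IC50. SI = CC50 HepG2 / FCR-3 IC50.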

Plasmodium berghei [7] = experiment: Antiplasmodial activity against GFP-fused Plasmodium berghei sporozoites infected in human HepG2A16 cells treated simultaneously with infection by fluorescence microscopic analysis; type: functional, organism-based; settings: Plasmodium berghei, HepG2A16; read-out: IC50
Outline: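 HepG2-A16 cells (3 × 10^4/well, collagen-coated) infected with PbGFP sporozoites (5 × 10^3 to 1 × 10^4/well) and treated at the same time. Top concentration 10 µg/mL in DMEM, seven serial dilutions. Medium and compound renewed at 3 h and every 24 h. After 40 h at 37 °C: methanol fixation, anti-Plasmodium Hsp70 immunolabeling, Alexa 594 secondary, DAPI; high-content imaging.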

[8] = Selectivity index, ratio of CC50 for human primary hepatocytes to IC50 for Plasmodium falciparum FCR-3 sporozoites infected in human primary hepatocytes; type: toxicity, cell-based; settings: read-out: Ratio CC50/IC50
Outline: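 Primary human hepatocytes were plated at 8 × 10^4 per well on collagen and infected with P. falciparum sporozoites (2.5 × 10^4 per well). Compounds were given at infection from 10 µg/mL plus seven dilutions, refreshed every 24 h, for 8 days. EEFs were read by Hsp70 immunostaining. […] Two independent experiments were run.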

Plasmodium berghei [9] = experiment: Antiplasmodial activity against Plasmodium berghei ANKA infected in mouse assessed as inhibition of parasitemia at 50 mg/kg/day, po for 4 consecutive days starting from 2 hrs post infection by MSF assay relative to control; type: functional; outline: as §1
Plasmodium falciparum [10] = experiment: Antiplasmodial activity against Plasmodium falciparum D6 after 72 hrs by MSF assay; type: functional, organism-based; settings: D6, 72 h; outline: as §2
Plasmodium falciparum [11] = experiment: Antiplasmodial activity against multidrug-resistant Plasmodium falciparum FCR-3 by [3H]-hypoxanthine incorporation assay; type: functional, organism-based, FCR-3/Gambia
Outline: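 Blood-stage P. falciparum 3D7 and FCR-3 were tested by a modified [3H]-hypoxanthine incorporation assay. Chloroquine was the reference in all runs.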

[12] = Selectivity index, ratio of GI50 for African green monkey vero cells to IC50 for multidrug-resistant Plasmodium falciparum FCR-3; type: toxicity; settings: read-out: Selectivity Index
[13] = Cytotoxicity against human primary hepatocytes after 48 hrs by MTT assay; type: cell-based, Hepatocyte
Outline: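 Primary human hepatocytes seeded at 2 × 10^5/well and grown 24 h at 37 °C, 5% CO2. Compound dilutions added in triplicate for 48 h. MTT (2 mg/mL) added for 4 h, then DMSO for 20 min; absorbance read at 550 nm. Untreated and diluent controls included; CC50 calculated.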

Plasmodium falciparum [14] = experiment: Antiplasmodial activity against Plasmodium falciparum FCR-3 sporozoites infected in human primary hepatocytes treated simultaneously with infection by DAPI staining based HCS analysis; type: functional, organism-based, FCR-3/Gambia; settings: Plasmodium falciparum, FCR-3/Gambia; read-out: IC50
[15] = Selectivity index, ratio of CC50 for human HepG2A16 cells to IC50 for GFP-fused Plasmodium berghei sporozoites infected in human HepG2A16 cells; type: toxicity, cell-based; settings: read-out: Ratio CC50/IC50
Outline: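 HepG2-A16 cells were grown at 3 × 10^4 per well on collagen and infected with GFP P. berghei sporozoites (5 × 10^3 to 1 × 10^4 per well) from A. stephensi salivary glands. Compounds were added at infection, from 10 µg/mL top plus seven serial dilutions, and refreshed at 3 h and then every 24 h. After 40 h at 37 °C, EEFs were methanol-fixed, anti-Hsp70 immunolabelled and counted by high-content imaging. SI = HepG2 CC50 / liver-stage IC50.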

Plasmodium berghei [16] = experiment: Antiplasmodial activity against Plasmodium berghei ANKA infected in Swiss mouse assessed as reduction in parasitemia at 50 mg/kg/day, po for 4 consecutive days by Giemsa staining based assay relative to control; type: functional; set-up: scale not given: the % may be the effect or the level left
Plasmodium berghei [17] = experiment: (§3) Antiplasmodial activity against GFP-fused Plasmodium berghei in Anopheles stephensi mosquitoes feeded on blood from infected mouse at 100 mg/kg, ip pretreated for 1.5 hrs followed by blood feeding of mosquito assessed as reduction in number of oocysts in mosquito midgut and measured at 8 days post mosquitoes infection by fluorescence microscopic method relative to control; type: functional; set-up: scale not given: the % may be the effect or the level left
Outline: (§4)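 Mice (two per group) infected ip with 200 µL PbGFP-infected RBCs (3000 parasites/µL); gametocytes checked at day 4. Compound given ip at 100 mg/kg in DMSO 1.5 h before A. stephensi fed 1 h on mice at 1% gametocytaemia. Untreated and DMSO-treated mice as controls. After 8 days, 30 mosquitoes per group dissected; midgut oocysts counted by fluorescence microscopy; inhibition relative to control oocyst numbers (100%).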

Plasmodium falciparum [18] = experiment: Binding affinity to Plasmodium falciparum GRP94 nucleotide binding domain at 0.5 mM by SYPRO orange dye based DSF analysis
Outline: (§5)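 Recombinant P. falciparum Hsp90 or GRP94 nucleotide-binding domain (0.05–0.2 mg/mL, optimized per protein) in 25 mM HEPES pH 7.5, 250 mM NaCl. Compound final concentration was 0.5 mM, with SYPRO Orange at 1:1000. Samples were heated from 18 to 90 °C at 1 °C/min. Tm was taken as the Boltzmann-fit inflection point. ΔTm = Tm with ligand minus Tm without, and shifts beyond ±1 °C were counted significant.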

[19] = target: T1, HSP90 (Plasmodium falciparum 3D7) (UniProt Q8IL32); experiment: Binding affinity to Plasmodium falciparum HSP90 nucleotide binding domain at 0.5 mM by SYPRO orange dye based DSF analysis; outline: as §5
T1 sequence (whole entry): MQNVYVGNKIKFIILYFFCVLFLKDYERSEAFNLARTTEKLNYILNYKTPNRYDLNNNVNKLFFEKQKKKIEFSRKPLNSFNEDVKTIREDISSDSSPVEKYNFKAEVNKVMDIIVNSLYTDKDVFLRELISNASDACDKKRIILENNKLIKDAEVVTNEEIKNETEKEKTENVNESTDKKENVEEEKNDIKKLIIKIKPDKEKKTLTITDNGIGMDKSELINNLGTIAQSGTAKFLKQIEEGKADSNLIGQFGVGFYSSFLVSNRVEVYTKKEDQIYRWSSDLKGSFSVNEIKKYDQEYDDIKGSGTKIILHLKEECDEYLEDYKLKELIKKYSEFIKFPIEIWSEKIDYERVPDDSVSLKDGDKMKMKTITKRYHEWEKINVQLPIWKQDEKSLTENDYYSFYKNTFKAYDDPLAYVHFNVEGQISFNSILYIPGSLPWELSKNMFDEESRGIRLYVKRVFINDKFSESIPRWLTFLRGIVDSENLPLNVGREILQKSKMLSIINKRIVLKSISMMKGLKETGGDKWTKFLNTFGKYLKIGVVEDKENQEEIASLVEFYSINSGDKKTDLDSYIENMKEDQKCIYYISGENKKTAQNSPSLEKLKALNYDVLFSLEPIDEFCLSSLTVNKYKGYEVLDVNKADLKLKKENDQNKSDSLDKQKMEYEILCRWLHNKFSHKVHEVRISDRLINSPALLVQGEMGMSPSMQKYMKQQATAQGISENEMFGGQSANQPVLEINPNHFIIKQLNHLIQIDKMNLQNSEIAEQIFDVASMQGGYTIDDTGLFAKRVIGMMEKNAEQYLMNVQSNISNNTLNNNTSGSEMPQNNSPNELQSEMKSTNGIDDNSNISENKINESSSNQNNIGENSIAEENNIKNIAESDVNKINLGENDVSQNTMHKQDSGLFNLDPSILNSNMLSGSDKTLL

Plasmodium falciparum [20] = experiment: (§6) Binding affinity to Plasmodium falciparum GRP94 nucleotide binding domain by SPR analysis
Outline: (§7)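 Purified PfHsp90 and PfGRP94 nucleotide-binding domains were amine-coupled to a CM5 chip (3000 and 7000 RU, respectively), with a blank reference surface. Seven compound concentrations (0.4 nM–1 mM) were injected in triplicate at 30 µL/min, 25 °C, in random order. Running buffer: 10 mM HEPES pH 7.4, 150 mM NaCl, 0.005% P20, 1% DMSO, 2 mM MgCl2. Kd came from double-referenced sensorgrams.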

[21] = target: T1, HSP90 (Plasmodium falciparum 3D7); experiment: (§8) Binding affinity to Plasmodium falciparum HSP90 nucleotide binding domain by SPR analysis; outline: as §7
Plasmodium berghei [22] = experiment: as §3, with “infection” for “number”, “of” for “of oocysts in”, “mosquito” for “mosquito midgut”; type: functional; set-up: scale not given: the % may be the effect or the level left; outline: as §4
[23] = as §6; outline: as §7
HSP90 = target: T2, HSP90 (Plasmodium falciparum 3D7, UniProt Q8IL32); experiment: as §8; outline: as §7
T2 sequence (Q8IL32 whole entry): T1 sequence (whole entry)

[24] = Plasmodium falciparum, FCR-3/Gambia, 3 h

| SMILES | CC50 ([1]; HepG2A16 cells) [µM] | IC50 (Plasmodium berghei [7]) [µM] | selectivity ratio [8] | CC50 at 48 h [13] [µM] | IC50 (Plasmodium falciparum [14]) [µM] | selectivity ratio [15] | Activity (Plasmodium falciparum [18]) | Activity [19] | other results |
| --- | --- | --- | --- | --- | --- | --- | --- | --- | --- |
| CCN(CC)CCCC(C)Nc1ccnc2cc(Cl)ccc12 (stereo unspecified) [CHLOROQUINE] | 137 |  |  |  |  |  |  |  | MSD (Plasmodium berghei [2]): 11 days |
| CCN(CC)CCCC(C)Nc1ccnc2cc(Cl)ccc12.O=P(O)(O)O.O=P(O)(O)O (stereo unspecified) [CHLOROQUINE PHOSPHATE] |  |  |  |  |  |  |  |  | Activity [3]: 95.8%; inhibition in vivo at 3 mg/kg/day (Plasmodium berghei [4]): 88.5% |
| O=[N+]([O-])c1ccc(N2CCC(NCCC(O)c3ccc(F)c4ccccc34)CC2)c(C(F)(F)F)c1 (stereo in doubt; 8) |  | 12.1 | 7.3 | 13.1 | 1.79 | 0.5 |  |  | CC50 [1]: 5.7 µM; IC50 (Plasmodium falciparum [5]): 0.13 µM; Ratio CC50/IC50 [6]: 38; inhibition in vivo at 50 mg/kg/day (Plasmodium berghei [9]): 96.4%; IC50 (Plasmodium falciparum [10]): 0.11 µM; IC50 (Plasmodium falciparum [11]): 0.15 µM; selectivity ratio [12]: 37; Activity (Plasmodium berghei [16]): 98% |
| O=[N+]([O-])c1ccc(N2CCC(NCCC(O)c3ccc(F)cc3)CC2)c(C(F)(F)F)c1 (stereo unspecified) | 10.4 | 18.2 | 11.4 | 19.5 | 1.71 | 0.6 | inactive | inactive | Activity (Plasmodium berghei [17]): 70%; selectivity ratio ([6]; HepG2A16 cells, read-out: Ratio CC50/IC50): 22; IC50 (Plasmodium falciparum [11]; [24]): 0.48 µM; Activity (Plasmodium falciparum [20]): inactive; Activity [21]: inactive; Activity (Plasmodium berghei [22]): 24% |
| OC(CN1CCN(Cc2ccccc2)CC1)Cn1c2ccc(Cl)cc2c2cc(Cl)ccc21 (stereo unspecified) |  |  |  |  |  |  | inactive | inactive | Kd [23]: 0.017 µM; Kd (HSP90): 0.027 µM |
| COc1cc(NC(C)CCCN)c2ncccc2c1 (stereo unspecified) [PRIMAQUINE] | 120 | 3.65 | 135 | 54 | 0.4 | 32.9 |  |  | IC50 (Plasmodium falciparum [11]; [24]): 1.18 µM |
| CC(C)NCC(O)Cn1c2ccc(Cl)cc2c2cc(Cl)ccc21 (stereo unspecified) |  |  |  |  |  |  | inactive | inactive | Kd [23]: 4480 µM; Kd (HSP90): 0.007 µM |
